# M1 antagonist – M1 muscarinic receptor (rat) antagonism; B-score at 10 µM; CHO-M1 cells, Fluo-4 calcium, ACh EC80 antagonist mode; stronger effect = lower value; hit rate 3.4% among 64,000; AID 628;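 active means calcium fluorescence response, raw or row-and-column corrected B-score, differing from the plate sample mean either way at a set confidence level, mostly lower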
# Target sequence (P08482 whole entry, looked up): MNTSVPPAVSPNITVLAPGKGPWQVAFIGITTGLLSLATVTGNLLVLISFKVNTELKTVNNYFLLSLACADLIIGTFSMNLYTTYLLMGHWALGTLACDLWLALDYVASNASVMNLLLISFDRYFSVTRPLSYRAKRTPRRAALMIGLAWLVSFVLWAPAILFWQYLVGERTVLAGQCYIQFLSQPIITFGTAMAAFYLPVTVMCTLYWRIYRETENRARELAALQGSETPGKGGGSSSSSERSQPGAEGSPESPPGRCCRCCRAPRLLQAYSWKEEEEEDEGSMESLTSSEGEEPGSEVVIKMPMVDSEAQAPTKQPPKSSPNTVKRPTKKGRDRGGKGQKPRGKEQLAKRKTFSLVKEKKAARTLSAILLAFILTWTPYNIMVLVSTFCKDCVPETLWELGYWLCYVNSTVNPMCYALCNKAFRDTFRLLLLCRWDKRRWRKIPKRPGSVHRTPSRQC
# Ecoli WT expand – growth inhibitors of E. coli BW25113 wild type; OD600 absorbance; growth inhibition, % at 100 µM; hit rate 0.15% among 98,000;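 active means growth inhibition above about 50% at one test dose, limit read from the data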;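 further: growth measured after 20 h incubation at 37 °C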
# AP ELISA ortho – alternative pathway complement inhibition, orthogonal assay | Human serum alternative complement pathway, LPS-coated ELISA, C3 deposition; tested in compound mixtures | inhibition, % at 5 µM | hit rate 0.08% among 62,000 | AID 1235;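 active means inhibition above 30% in each of the two pooled mixtures holding the compound, so the lower value exceeds 30%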;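 further: 0% = serum in Mg-EGTA without compound and 100% = EDTA serum blank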
#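 Test system: human serum complement alternative pathway, C3 deposition onto LPS / Medium: Mg2+-EGTA GVB++ buffer containing human serum at 1:15 dilution / Probe or stimulus: Plate-bound LPS / Times: 1 h at 37 °C / Signal: ELISA with HRP anti-human C3 antibody, TMB substrate, absorbance 450 nm / Measure: percent inhibition / Repeats: two pool placements per compound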
# WNV NS2B-NS3 inh – WNV NS2B-NS3 proteinase inhibition | AID 577 | P06935 | WNV NS2B-NS3 protease, fluorogenic substrate Ex360/Em465; stronger effect = lower value | hit rate 0.18% among 65,000 | z-score (test concentration not listed); in the data active means z-score below about -3
# M1 ag – activates the M1 muscarinic receptor; CHO-M1 cells, Fluo-4 calcium fluorescence, agonist mode; stronger effect = higher value; B-score at 10 µM; AID 626; hit rate 3% among 64,000;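 active means fluorescence rise, raw or as B-score row- and column-corrected plate score, outside the 99.7% band of its plate's samples, either direction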
# tolC growth inh – growth inhibitors of E. coli BW25113 tolC mutant; OD615; growth inhibition, % at 10 µM (by protocol); hit rate 2.2% among 65,000; AID 573;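 active means growth inhibition at or above a cutoff equal to the mean over every tested compound plus 3 SD, cut at about 60% in these data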;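 further: growth measured after 20 h incubation at 37 °C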
#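 test system = E. coli BW25113 ΔtolC::kan bacteria | medium = LB with kanamycin 50 µg/mL | signal = OD at 615 nm | schedule = 37 °C, 20 h exposure | evaluation = % inhibition of E. coli growth | compound dosing = one dose of 10 µM final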
# M1 antag confirm – confirmation of rat M1 muscarinic receptor antagonists. shares compounds with M1 antagonist. hit rate 43% among 1,700. CHO-M1 cells, Fluo-4 calcium, ACh EC80 antagonism; stronger effect = lower value. calcium response (max-min fluorescence) at 10 µM. AID 677;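 active means calcium response below the same-plate mean of wells given acetylcholine alone at its 80%-effect dose, minus 3 SD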;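 further: raw fluorescence intensity difference in arbitrary instrument units and not normalized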
# mGluR4 antag – mGluR4 (human) activity, M1 antagonist secondary assay; shares compounds with M1 antagonist; CHO-mGluR4 calcium flux, Fluo-4 fluorescence, glutamate EC80; stronger effect = lower value; fluorescence response (max-min) at 10 µM; hit rate 0.9% among 1,700;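 active means fluorescence response below the plate's average for near-maximal glutamate wells, less 3 SD of those wells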;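 further: raw unnormalized fluorescence span taken in the window right after glutamate addition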
# * marks the source's active call; other numbers are inactive results; x = no result shown. An excerpt weighted towards active compounds, which were near 5.2% of everything screened.
SMILES,M1 antagonist,Ecoli WT expand,AP ELISA ortho,WNV NS2B-NS3 inh,M1 ag,tolC growth inh,M1 antag confirm,mGluR4 antag
Oc1cccc(Nc2nc(NCC3CCCO3)c3ccccc3n2)c1 (stereo not given),-3.9*,38,5,0.3,1.6,94*,357*,224
O=c1c2c3c(sc2nc2n1CCCCC2)CCCC3,x,-9,-14,1.4,x,23,x,x
Cn1c(C(=O)NC2CC2)cc2c(=O)n(C)c3ccccc3c21,-0.76,6,18,-1.2,1.7,13,x,x
COc1ccccc1Cc1noc(COc2cccc(C)c2C)n1,-2.7*,-4,24,0.97,-1.2,34,575,247
Cc1ccccc1N(CC(=O)NCCc1ccccc1)C(=O)c1ccc(N2CCCC2)nc1,-4.6*,-8,-9,-0.34,-0.95,20,667,241
Cn1c(NC(=O)c2cc(Br)ccc2Cl)cc(=O)n(C)c1=O,0.29,-4,-1,-0.64,-0.93,6,x,x
CCCn1c(SCC(=O)Nc2cccc(C)n2)nnc1-c1ccco1,-0.37,3,-16,-0.06,-1.1,16,x,x
CCOc1ccc(CNc2ccc3c(c2)nc(C)n3C)cc1,-6*,5,7,-1.3,-1.2,9,448*,262
CN(CC(=O)NCc1cccc(F)c1)C(=O)c1ccco1,-0.012,21,-8,-2.6,0.98,-20,x,x
Cc1ccc(S(=O)(=O)N2CCN(C(=O)CSc3nnc(-c4ccco4)o3)CC2)cc1,-3*,2,-13,0.86,-0.6,11,511,193
Cc1c(-n2cc(C(=O)O)c(=O)c3cc(F)c(N4CCCC4)c(F)c32)c(=O)n(-c2ccccc2)n1C,-0.091,x,2,2,0.55,-29,x,x
Cc1ccc(N2C(=O)CSC23C(=O)Nc2ccccc23)cc1 (stereo not given),-3.2*,6,-10,0.66,1.5,15,428,217
COc1ccc(CSc2nnc(Cc3sc(-c4ccccc4)nc3-c3ccccc3)o2)cc1,x,-26,x,x,x,x,x,x
CC1=C(C(=O)OCC(C)C)C(c2ccccc2Cl)NC(=O)N1C (stereo not given),-1.2,5,-1,-2,-0.085,12,x,x
CC(=O)c1ccccc1NS(=O)(=O)c1c(C)nn(-c2ccccc2)c1C,-3.4*,2,0,1.2,-0.87,30,569,241
CCOC(=O)CC(Nc1nc(N2CCOCC2)nc(N2CCOCC2)n1)c1ccccc1Cl (stereo not given),-12*,-2,9,-0.1,-0.05,38,366*,242
O=C(NC1CCS(=O)(=O)C1)C1CCCCN1S(=O)(=O)c1ccc(Cl)cc1 (stereo not given),-3.4*,4,2,-0.0091,0.31,-6,584,249
CCC(=O)N1c2ccc(C)cc2C2=NNC(=S)NC21O (stereo not given),x,-11,x,x,x,x,x,x
Cc1ccccc1OCC(O)Cn1c(NCc2ccccc2)nc2c1c(=O)[nH]c(=O)n2C (stereo not given),x,-5,x,x,x,x,x,x
O=S1(=O)CC=C(CSc2nc3ccccc3[nH]2)C1,-2.3*,9,14,0.93,0.056,-28,566,201
CCOC(=O)Cc1nc2ccccc2[nH]1,-4.1*,8,13,-0.24,0.43,0,656,169
CCN1C(=O)/C(=C/N2CC(C)CC(C)C2)SC1=S (stereo not given),-0.96,-12,13,-0.61,-1.1,12,x,x
CCC(c1nnnn1Cc1ccco1)N(Cc1ccccc1OC)Cc1cc2cc(C)ccc2[nH]c1=O (stereo not given),-2.2*,-9,7,-2,0.65,23,590,201
Cc1cc(NC(=O)CSc2nc(C3CC3)nc3sc4c(c23)CCC(C)C4)no1 (stereo not given),-0.013,x,8,0.65,-0.3,17,x,x
CCCC(=O)Nc1ccc2oc(-c3cccnc3)nc2c1,-2.4*,3,18,-0.03,-0.17,-12,582,229
Cc1ccc(C)n1-n1c(C)nc2sc3c(c2c1=O)CCCCC3,-5.6*,-3,1,0.09,-0.5,67*,325*,247
COc1cccc(CNc2nc3ccccc3n2CCN2CCCCC2)c1,-4.3*,19,14,-0.87,-2.1,-8,608,273

# Bioassay records deposited in PubChem BioAssay by several laboratories.
